Source: ChEMBL document CHEMBL1177801, “Structure-based design and synthesis of pyrrole derivatives as MEK inhibitors” (Bioorg Med Chem Lett, 2010)
Active and inactive are the calls of the source. No cut-off for these calls is given here.

Tests used:
[1] = Half life in human liver microsomes; format: ADME, Microsome
[2] = Half life in rat liver microsomes; format: ADME, Microsome
COLO 205 = assay: Cytotoxicity against human COLO205 cells expressing b-Raf V600E mutant after 72 hrs by MTS assay; format: functional, cell-based; details: COLO 205, 72 h
Procedure, shortened: (§1)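 Human BRAF(V600E) line seeded at 3000–10,000 cells per 96 well, allowed 16 h at 37 °C in humidified 5% CO2. Then exposed 72 h to an eleven-point compound dilution in duplicate. NADH measured by MTS tetrazolium conversion, read at OD 490 nm. EC50 taken from compound concentration vs total NADH.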

[3] = biological target: Dual specificity mitogen-activated protein kinase kinase 1 (Homo sapiens, UniProt Q02750); assay: Inhibition of MEK1 by cascade assay method
Procedure, shortened: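 Cascade format, compounds serially diluted in DMSO, then in 50 mM HEPES pH 7.3, 10 mM NaCl, 10 mM MgCl2, 0.01% Brij35, 1 mM DTT. Reaction started with 1 nM MEK1 and 400 µM ATP (also run at 10 µM). Product read by IMAP fluorescence polarization. IC50 fitted with standard models.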

A-375 = assay: Cytotoxicity against human A375 cells expressing b-Raf V600E mutant after 72 hrs by MTS assay; format: functional, cell-based; details: A-375, 72 h; procedure, shortened: as §1
[4] = biological target: Tyrosine-protein kinase ABL1 (Homo sapiens) (UniProt P00519); assay: Inhibition of Abl1 at 10 uM
[5] = biological target: 3-phosphoinositide-dependent protein kinase 1 (PDPK1) (Homo sapiens) (UniProt O15530); assay: Inhibition of PDK1 at 10 uM
[6] = biological target: Proto-oncogene tyrosine-protein kinase Src (Homo sapiens) (UniProt P12931); assay: Inhibition of c-SRC at 10 uM
[7] = biological target: Angiopoietin-1 receptor (Homo sapiens) (UniProt Q02763); assay: Inhibition of Tie2 at 10 uM
Angiopoietin-1 receptor (Homo sapiens), sequence (Q02763 whole entry): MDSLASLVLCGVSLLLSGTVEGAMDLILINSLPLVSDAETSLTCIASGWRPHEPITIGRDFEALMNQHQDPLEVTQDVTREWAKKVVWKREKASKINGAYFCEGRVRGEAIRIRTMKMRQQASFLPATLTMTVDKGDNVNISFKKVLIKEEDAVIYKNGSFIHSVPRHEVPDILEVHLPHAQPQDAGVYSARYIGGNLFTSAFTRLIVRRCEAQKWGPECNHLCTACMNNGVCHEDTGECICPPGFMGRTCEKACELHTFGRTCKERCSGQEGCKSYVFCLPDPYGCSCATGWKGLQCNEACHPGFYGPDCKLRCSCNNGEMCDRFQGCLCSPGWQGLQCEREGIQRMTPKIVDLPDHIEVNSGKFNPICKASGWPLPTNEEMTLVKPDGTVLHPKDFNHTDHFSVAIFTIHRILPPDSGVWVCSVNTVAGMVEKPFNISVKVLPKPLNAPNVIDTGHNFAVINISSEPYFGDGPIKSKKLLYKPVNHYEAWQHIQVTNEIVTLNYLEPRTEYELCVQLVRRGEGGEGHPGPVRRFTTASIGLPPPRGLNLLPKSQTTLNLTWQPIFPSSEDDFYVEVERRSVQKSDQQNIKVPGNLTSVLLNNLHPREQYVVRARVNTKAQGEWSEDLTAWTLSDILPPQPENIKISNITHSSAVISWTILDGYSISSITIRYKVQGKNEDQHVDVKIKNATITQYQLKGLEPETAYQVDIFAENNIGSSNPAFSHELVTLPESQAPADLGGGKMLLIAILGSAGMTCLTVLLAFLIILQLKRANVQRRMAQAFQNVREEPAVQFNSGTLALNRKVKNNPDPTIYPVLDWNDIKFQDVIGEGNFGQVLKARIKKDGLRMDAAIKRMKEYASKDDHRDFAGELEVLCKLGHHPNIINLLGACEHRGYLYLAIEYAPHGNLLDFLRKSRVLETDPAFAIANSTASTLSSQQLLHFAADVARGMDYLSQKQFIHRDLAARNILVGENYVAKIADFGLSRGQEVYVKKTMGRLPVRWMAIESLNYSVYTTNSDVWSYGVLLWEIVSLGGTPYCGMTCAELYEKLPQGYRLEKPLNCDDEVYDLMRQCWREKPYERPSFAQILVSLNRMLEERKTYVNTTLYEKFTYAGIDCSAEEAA

[8] = biological target: RAF proto-oncogene serine/threonine-protein kinase (Homo sapiens) (UniProt P04049); assay: Inhibition of c-RAF at 10 uM
[9] = biological target: T1, Tyrosine-protein kinase JAK3 (Homo sapiens) (UniProt P52333); assay: Inhibition of JAK3 at 10 uM
T1 sequence (whole entry): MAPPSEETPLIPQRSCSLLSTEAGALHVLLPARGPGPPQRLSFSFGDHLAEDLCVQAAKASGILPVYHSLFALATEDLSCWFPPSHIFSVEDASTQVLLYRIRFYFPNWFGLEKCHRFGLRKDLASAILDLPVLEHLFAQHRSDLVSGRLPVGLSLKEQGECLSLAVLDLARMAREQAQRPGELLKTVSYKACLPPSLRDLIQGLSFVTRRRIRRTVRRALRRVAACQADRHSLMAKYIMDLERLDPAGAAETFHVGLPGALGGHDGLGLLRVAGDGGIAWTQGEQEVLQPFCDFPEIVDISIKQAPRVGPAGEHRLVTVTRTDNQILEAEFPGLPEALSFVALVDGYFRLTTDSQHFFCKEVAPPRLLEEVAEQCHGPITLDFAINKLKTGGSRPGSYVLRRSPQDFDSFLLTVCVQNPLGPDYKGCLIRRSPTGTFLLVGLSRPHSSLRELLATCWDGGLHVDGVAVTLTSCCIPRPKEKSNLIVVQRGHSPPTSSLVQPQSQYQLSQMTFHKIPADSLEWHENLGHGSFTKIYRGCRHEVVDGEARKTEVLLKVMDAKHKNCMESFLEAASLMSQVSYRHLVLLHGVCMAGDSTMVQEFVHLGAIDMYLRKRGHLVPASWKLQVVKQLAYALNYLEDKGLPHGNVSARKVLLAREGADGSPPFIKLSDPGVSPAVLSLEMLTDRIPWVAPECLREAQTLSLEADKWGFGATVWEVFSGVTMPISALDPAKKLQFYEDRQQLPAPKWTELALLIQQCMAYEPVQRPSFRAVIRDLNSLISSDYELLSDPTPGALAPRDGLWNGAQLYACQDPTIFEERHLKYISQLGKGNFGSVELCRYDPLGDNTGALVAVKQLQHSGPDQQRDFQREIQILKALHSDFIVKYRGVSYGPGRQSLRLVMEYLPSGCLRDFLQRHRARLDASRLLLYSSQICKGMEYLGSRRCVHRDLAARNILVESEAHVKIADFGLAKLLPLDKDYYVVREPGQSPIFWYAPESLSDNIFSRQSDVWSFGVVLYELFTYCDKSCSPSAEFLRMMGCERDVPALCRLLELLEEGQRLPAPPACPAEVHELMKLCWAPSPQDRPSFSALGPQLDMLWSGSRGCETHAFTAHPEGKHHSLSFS

[10] = biological target: Tyrosine-protein kinase SYK (Homo sapiens) (UniProt P43405); assay: Inhibition of Syk at 10 uM
[11] = biological target: Calcium/calmodulin-dependent protein kinase type 1D (Homo sapiens) (UniProt Q8IU85); assay: Inhibition of CamK1delta at 10 uM
[12] = biological target: Mitogen-activated protein kinase 14 (Homo sapiens) (UniProt Q16539); assay: Inhibition of P38alpha at 10 uM
Mitogen-activated protein kinase 14 (Homo sapiens), sequence (Q16539 whole entry): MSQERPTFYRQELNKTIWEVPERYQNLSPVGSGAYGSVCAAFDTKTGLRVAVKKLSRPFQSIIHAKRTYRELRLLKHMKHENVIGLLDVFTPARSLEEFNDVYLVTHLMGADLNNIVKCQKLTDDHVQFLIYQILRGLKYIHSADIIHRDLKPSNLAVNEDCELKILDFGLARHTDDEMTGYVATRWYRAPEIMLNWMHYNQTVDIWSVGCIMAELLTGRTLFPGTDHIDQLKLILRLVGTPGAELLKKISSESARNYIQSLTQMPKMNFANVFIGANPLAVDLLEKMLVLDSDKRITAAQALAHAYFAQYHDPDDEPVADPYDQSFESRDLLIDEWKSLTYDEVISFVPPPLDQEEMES

[13] = biological target: Insulin receptor (Homo sapiens) (UniProt P06213); assay: Inhibition of insulin receptor at 10 uM
[14] = biological target: Platelet-derived growth factor receptor beta (Homo sapiens) (UniProt P09619); assay: Inhibition of PDGFRbeta at 10 uM
Platelet-derived growth factor receptor beta (Homo sapiens), sequence (P09619 whole entry): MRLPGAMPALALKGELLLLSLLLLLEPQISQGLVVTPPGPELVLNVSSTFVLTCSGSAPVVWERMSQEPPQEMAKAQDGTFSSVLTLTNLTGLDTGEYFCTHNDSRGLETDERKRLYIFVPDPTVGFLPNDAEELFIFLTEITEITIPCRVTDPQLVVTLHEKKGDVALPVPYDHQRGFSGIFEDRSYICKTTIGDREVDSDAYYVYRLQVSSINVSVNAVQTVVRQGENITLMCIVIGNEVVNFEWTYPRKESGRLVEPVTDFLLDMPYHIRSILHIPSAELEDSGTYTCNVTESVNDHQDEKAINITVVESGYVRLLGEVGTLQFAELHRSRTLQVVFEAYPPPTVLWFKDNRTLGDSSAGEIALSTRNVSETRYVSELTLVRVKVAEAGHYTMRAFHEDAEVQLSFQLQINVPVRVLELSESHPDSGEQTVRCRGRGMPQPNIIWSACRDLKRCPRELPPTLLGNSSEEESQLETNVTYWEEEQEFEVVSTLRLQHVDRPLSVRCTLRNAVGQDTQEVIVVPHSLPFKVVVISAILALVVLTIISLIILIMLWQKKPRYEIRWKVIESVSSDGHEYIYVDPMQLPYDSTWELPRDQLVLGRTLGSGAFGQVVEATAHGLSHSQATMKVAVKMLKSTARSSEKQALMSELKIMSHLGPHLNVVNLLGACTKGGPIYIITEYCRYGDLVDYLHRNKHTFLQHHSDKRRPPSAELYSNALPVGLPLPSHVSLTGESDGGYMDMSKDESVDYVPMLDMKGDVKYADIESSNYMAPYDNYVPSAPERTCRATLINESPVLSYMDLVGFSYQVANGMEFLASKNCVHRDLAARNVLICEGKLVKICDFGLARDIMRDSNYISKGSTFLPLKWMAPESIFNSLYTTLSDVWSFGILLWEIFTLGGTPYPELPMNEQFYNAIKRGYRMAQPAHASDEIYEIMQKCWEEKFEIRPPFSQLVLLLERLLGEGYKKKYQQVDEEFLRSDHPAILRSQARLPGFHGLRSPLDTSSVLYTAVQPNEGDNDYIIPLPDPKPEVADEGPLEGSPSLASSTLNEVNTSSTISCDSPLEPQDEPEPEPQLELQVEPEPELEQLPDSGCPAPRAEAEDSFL

[15] = biological target: Serine/threonine-protein kinase PLK3 (Homo sapiens) (UniProt Q9H4B4); assay: Inhibition of PLK3 at 10 uM
Serine/threonine-protein kinase PLK3 (Homo sapiens), sequence (Q9H4B4 whole entry, looked up): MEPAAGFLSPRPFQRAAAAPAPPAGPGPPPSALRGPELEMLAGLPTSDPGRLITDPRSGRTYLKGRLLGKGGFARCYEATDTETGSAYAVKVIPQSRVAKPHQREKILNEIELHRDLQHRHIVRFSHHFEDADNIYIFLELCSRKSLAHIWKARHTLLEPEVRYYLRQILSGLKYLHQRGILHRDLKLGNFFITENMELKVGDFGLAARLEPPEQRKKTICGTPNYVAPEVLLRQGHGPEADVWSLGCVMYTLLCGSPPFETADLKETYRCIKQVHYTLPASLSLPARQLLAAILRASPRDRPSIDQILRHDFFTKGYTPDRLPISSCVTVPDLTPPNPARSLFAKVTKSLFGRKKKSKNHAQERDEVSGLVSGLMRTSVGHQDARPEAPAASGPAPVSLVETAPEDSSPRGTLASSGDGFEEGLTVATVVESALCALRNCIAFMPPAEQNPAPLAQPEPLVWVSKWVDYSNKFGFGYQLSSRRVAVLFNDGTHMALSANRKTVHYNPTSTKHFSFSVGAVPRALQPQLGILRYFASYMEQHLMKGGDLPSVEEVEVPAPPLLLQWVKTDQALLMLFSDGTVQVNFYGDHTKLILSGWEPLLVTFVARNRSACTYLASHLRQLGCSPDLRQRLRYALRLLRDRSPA

[16] = biological target: Protein kinase C alpha type (Homo sapiens) (UniProt P17252); assay: Inhibition of PKCalpha at 10 uM
[17] = biological target: Epidermal growth factor receptor (Homo sapiens) (UniProt P00533); assay: Inhibition of EGFR at 10 uM
[18] = biological target: RAC-gamma serine/threonine-protein kinase (Homo sapiens) (UniProt Q9Y243); assay: Inhibition of AKT3 at 10 uM
RAC-gamma serine/threonine-protein kinase (Homo sapiens), sequence (Q9Y243 whole entry): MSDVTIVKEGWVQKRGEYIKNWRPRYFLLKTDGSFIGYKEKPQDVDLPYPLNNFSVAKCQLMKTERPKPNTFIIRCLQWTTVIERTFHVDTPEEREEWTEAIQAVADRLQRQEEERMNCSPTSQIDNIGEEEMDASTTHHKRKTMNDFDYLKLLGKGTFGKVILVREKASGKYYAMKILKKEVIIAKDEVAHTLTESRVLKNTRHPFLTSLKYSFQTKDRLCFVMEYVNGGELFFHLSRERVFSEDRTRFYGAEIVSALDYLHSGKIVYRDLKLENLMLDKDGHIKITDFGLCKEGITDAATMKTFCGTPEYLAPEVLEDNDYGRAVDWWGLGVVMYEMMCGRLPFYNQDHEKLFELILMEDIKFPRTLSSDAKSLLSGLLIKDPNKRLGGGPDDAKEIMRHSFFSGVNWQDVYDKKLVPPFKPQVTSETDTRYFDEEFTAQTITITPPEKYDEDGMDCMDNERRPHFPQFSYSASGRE

[19] = biological target: Hepatocyte growth factor receptor (Homo sapiens) (UniProt P08581); assay: Inhibition of c-Met at 10 uM
Hepatocyte growth factor receptor (Homo sapiens), sequence (P08581 whole entry): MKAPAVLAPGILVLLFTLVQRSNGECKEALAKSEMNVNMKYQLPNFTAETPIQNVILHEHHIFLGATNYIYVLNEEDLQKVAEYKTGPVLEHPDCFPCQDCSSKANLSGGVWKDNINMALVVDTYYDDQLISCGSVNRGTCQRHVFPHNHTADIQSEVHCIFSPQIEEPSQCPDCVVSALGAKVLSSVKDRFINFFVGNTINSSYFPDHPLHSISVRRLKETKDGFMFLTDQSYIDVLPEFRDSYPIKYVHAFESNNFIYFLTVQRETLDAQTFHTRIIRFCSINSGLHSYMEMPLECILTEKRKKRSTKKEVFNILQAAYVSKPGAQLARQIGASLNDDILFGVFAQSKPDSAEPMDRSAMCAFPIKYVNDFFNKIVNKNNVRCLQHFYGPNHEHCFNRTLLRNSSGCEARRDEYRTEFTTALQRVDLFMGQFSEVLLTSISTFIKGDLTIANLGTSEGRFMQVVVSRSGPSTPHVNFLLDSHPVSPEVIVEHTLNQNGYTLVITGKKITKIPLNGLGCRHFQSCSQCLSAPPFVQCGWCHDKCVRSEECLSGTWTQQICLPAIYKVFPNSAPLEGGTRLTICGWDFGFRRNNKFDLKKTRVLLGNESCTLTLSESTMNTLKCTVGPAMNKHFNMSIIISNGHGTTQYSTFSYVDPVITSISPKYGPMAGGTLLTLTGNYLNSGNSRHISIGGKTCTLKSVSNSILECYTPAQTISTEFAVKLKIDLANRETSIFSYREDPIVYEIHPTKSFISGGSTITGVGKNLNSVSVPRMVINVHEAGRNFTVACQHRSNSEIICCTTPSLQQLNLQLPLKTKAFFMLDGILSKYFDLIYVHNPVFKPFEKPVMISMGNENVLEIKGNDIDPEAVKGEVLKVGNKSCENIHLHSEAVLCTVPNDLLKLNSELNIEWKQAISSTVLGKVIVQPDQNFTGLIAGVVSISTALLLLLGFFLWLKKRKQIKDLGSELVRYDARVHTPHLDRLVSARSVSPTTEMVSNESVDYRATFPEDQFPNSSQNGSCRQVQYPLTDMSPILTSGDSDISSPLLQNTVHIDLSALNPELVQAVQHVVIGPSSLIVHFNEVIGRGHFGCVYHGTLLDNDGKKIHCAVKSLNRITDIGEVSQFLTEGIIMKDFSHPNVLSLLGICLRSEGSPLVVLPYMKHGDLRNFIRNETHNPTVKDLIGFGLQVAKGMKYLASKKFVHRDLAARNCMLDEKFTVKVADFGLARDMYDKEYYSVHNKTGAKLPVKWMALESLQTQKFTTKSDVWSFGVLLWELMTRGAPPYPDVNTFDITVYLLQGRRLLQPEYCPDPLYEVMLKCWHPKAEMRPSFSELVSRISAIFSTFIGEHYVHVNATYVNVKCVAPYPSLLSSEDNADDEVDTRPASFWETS

[20] = biological target: Glycogen synthase kinase-3 beta (Homo sapiens) (UniProt P49841); assay: Inhibition of GSK3-beta at 10 uM
[21] = biological target: Cyclin-dependent kinase 2/cyclin A (Homo sapiens) (UniProt P24941+P20248+P78396); assay: Inhibition of CDK2/cyclinA at 10 uM; format: protein-complex assay
[22] = Oral bioavailability in rat at 5 mg/kg; format: ADME, organism-based; details: in vivo
[23] = Mean residence time in rat at 5 mg/kg, po; format: ADME, organism-based; design: dose 5 mg/kg, route oral; details: in vivo
[24] = Mean residence time in rat at 1 mg/kg, iv; format: ADME, organism-based; design: dose 1 mg/kg, route intravenous; details: in vivo
[25] = Volume of distribution at steady state in rat at 1 mg/kg, iv and 5 mg/kg, po; format: ADME, organism-based; details: in vivo, read-out: Vdss
[26] = Clearance in rat at 1 mg/kg, iv and 5 mg/kg, po; format: ADME, organism-based; details: in vivo

SMILES | half-life [1] [min] | half-life [2] [min] | IC50 [3] [nM] | EC50 (COLO 205) [nM] | EC50 (A-375) [nM] | other results
CC(=O)n1cc(C(=O)O)c(Nc2ccc(I)cc2F)c1C | 29 | 21 | 72 | 21000 | – | –
CC(=O)c1c(F)c(C(=O)NOC[C@H](O)CO)c(Nc2ccc(I)cc2F)n1C | 107 | 28 | 29 | 45 | 72 | –
CC(=O)c1c(Cl)c(C(=O)NOC[C@H](O)CO)c(Nc2ccc(I)cc2F)n1C | 52 | 23 | 32 | 23 | 46 | bioavailability [22]: 40%; MRT [23]: 246 min; MRT [24]: 51 min; Vd [25]: 0.361 L/kg; clearance [26]: 7.1 mL/min/kg
CC(=O)c1c(F)c(C(=O)NOC[C@@H](O)CO)c(Nc2ccc(I)cc2F)n1C | 115 | 49 | 19 | 58 | 48 | –
CC(=O)n1cc(Nc2ccc(I)cc2F)c(C(=O)NOCCO)c1 | 3 | 6 | 11 | 3100 | – | –
CC(=O)n1cc(C(=O)NOCCO)c(Nc2ccc(I)cc2F)c1C | 8 | 2 | 20 | 10000 | – | –
CC(=O)c1c(Cl)c(C(=O)NOC[C@@H](O)CO)c(Nc2ccc(I)cc2F)n1C | 38 | 30 | 13 | 18 | 29 | –
CC(=O)n1cc(Nc2ccc(I)cc2F)c(C(=O)O)c1 | 29 | 20 | 220 | > 50000 | – | –
CC(=O)c1c(Cl)c(C(=O)NOCCO)c(Nc2ccc(I)cc2F)n1C | 7 | 6 | 18 | 7 | 28 | –

More lines, main results first:

half-life [1] [min] | half-life [2] [min] | IC50 [3] [nM] | SMILES | EC50 (COLO 205) [nM] | EC50 (A-375) [nM] | other results
15 | 13 | 30 | CC(=O)c1cc(C(=O)N2CC(O)C2)c(Nc2ccc(I)cc2F)n1C | 32 | 97 | inhibition [4]: inactive; inhibition [5]: inactive; inhibition [6]: inactive; inhibition [7]: inactive; inhibition [8]: inactive; inhibition [9]: inactive; inhibition [10]: inactive; inhibition [11]: inactive; inhibition [12]: inactive; inhibition [13]: inactive; inhibition [14]: inactive; inhibition [15]: inactive; inhibition [16]: inactive; inhibition [17]: inactive; inhibition [18]: inactive; inhibition [19]: inactive; inhibition [20]: inactive; inhibition [21]: inactive
36 | 14 | – | CC(=O)c1cc(C(=O)NOCCO)c(Nc2ccc(I)cc2F)n1C | 12 | 14 | bioavailability [22]: 46%; MRT [23]: 384 min; MRT [24]: 55.8 min; Vd [25]: 2.9 L/kg
> 200 | 29 | 20 | CC(=O)c1cc(C(=O)NOC[C@H](O)CO)c(Nc2ccc(I)cc2F)n1C | 33 | 36 | bioavailability [22]: 19%; MRT [23]: 444 min; MRT [24]: 43.2 min; Vd [25]: 2.1 L/kg; clearance [26]: 48 mL/min/kg
123 | 7 | 42 | CC(=O)c1cc(C(=O)O)c(Nc2ccc(I)cc2F)n1C | 7100 | 2650 | –
150 | 68 | 11 | CC(=O)c1cc(C(=O)NOC[C@@H](O)CO)c(Nc2ccc(I)cc2F)n1C | 11 | 17 | –
55 | 64 | 7 | CC(=O)c1cc(C(=O)N2CC(N)C2)c(Nc2ccc(I)cc2F)n1C | 37 | 39 | inhibition [4]: inactive; inhibition [5]: inactive; inhibition [6]: inactive; inhibition [7]: inactive; inhibition [8]: inactive; inhibition [9]: inactive; inhibition [10]: inactive; inhibition [11]: inactive; inhibition [12]: inactive; inhibition [13]: inactive; inhibition [14]: inactive; inhibition [15]: inactive; inhibition [16]: inactive; inhibition [17]: inactive; inhibition [18]: inactive; inhibition [19]: inactive; inhibition [20]: inactive; inhibition [21]: inactive
14 | 9 | 13 | CC(=O)c1cc(C(=O)N2CC[C@@H](O)C2)c(Nc2ccc(I)cc2F)n1C | 84 | 127 | inhibition [4]: inactive; inhibition [5]: inactive; inhibition [6]: inactive; inhibition [7]: inactive; inhibition [8]: inactive; inhibition [9]: inactive; inhibition [10]: inactive; inhibition [11]: inactive; inhibition [12]: inactive; inhibition [13]: inactive; inhibition [14]: inactive; inhibition [15]: inactive; inhibition [16]: inactive; inhibition [17]: inactive; inhibition [18]: inactive; inhibition [19]: inactive; inhibition [20]: inactive; inhibition [21]: inactive
90 | 16 | 19 | CC(=O)c1cc(C(=O)NOC(CO)CO)c(Nc2ccc(I)cc2F)n1C | 20 | 33 | –
95 | 10 | 90 | CC(=O)c1cc(C(=O)NCCCO)c(Nc2ccc(I)cc2F)n1C | 128 | 313 | –
43 | 13 | 46 | CC(=O)c1cc(C(=O)NOCCCO)c(Nc2ccc(I)cc2F)n1C | 104 | 176 | –
